Laboratory results: ChEMBL document CHEMBL2157922, “Synthesis and antifungal activity of diverse C-2 pyridinyl and pyridinylvinyl substituted quinolines” (2012)
In brackets after ≈: the same amount, converted by molar mass.

Columns and labels:
[1] = test system: Candida albicans; assay: Antifungal activity against Candida albicans CCC 128 after 48 hrs by broth microdilution technique; format: functional; conditions: CCC 128, 48 h
[2] = test system: Candida tropicalis; assay: Antifungal activity against Candida tropicalis CCC 131 after 48 hrs by broth microdilution technique; format: functional; conditions: CCC 131, 48 h
[3] = test system: Trichophyton mentagrophytes; assay: Antifungal activity against Trichophyton mentagrophytes ATCC 9972 after 48 hrs by broth microdilution technique; format: functional; conditions: ATCC 9972, 48 h
Outline: (§1)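 Moulds and dermatophytes were run by CLSI broth microdilution in MOPS-buffered RPMI-1640 at pH 7.0. Aspergillus was incubated at 30 °C and dermatophytes at 28–30 °C, in a moist, dark chamber. MIC100, the lowest concentration with no visible growth, was read visually at a time set by growth of the control fungus.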

[4] = test system: Candida albicans; assay: Antifungal activity against Candida albicans CCC 127 after 48 hrs by broth microdilution technique; format: functional; conditions: CCC 127, 48 h
[5] = test system: Candida albicans; assay: Antifungal activity against Candida albicans ATCC 10231 at 15.6 ug/ml after 24 hrs; format: functional; conditions: ATCC 10231, 24 h
Outline: (§2)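 C. albicans was grown in 96-well RPMI-1640 broth microdilution with compound wells diluted from DMSO stocks. Growth wells with matched DMSO and sterility wells were included. After 24 h at 30 °C in a moist, dark chamber, OD405 was read. % inhibition = 100 − (CTW − SCW)/(GCW − SCW) OD, done in duplicate.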

[6] = test system: Nakaseomyces glabratus; assay: Antifungal activity against Candida glabrata CCC 115 after 48 hrs by broth microdilution technique; format: functional; conditions: CCC 115, 48 h
[7] = test system: Trichophyton rubrum; assay: Antifungal activity against Trichophyton rubrum CCC 113 after 48 hrs by broth microdilution technique; format: functional; conditions: CCC 113, 48 h
[8] = test system: Candida albicans; assay: Antifungal activity against Candida albicans CCC 130 after 48 hrs by broth microdilution technique; format: functional; conditions: CCC 130, 48 h
[9] = test system: Cryptococcus neoformans; assay: Antifungal activity against Cryptococcus neoformans IM 983040 after 48 hrs by broth microdilution technique; format: functional; conditions: IM 983040, 48 h
Outline: (§3)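 C. neoformans was tested by 96-well RPMI-1640 microdilution, with DMSO-matched growth and sterility control wells. Plates were incubated 48 h at 30 °C in a moist, dark chamber and read at OD405. % inhibition = 100 − (CTW − SCW)/(GCW − SCW), in duplicate. For the clinical isolates, MIC80 and MIC50 are the lowest concentrations giving 80% and 50% inhibition.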

[10] = test system: Saccharomyces cerevisiae; assay: Antifungal activity against Saccharomyces cerevisiae ATCC 9763 after 48 hrs by broth microdilution technique; format: functional; conditions: ATCC 9763, 48 h
Outline: (§4)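 Yeasts were tested by CLSI broth microdilution in RPMI-1640 buffered to pH 7.0 with MOPS, with compound from 250 down to 0.98 in DMSO stocks. Trays were held at 30 °C in a moist, dark chamber. MIC100, the lowest concentration giving total visual inhibition against the growth control, was read by eye at 48 h.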

[11] = test system: Pichia kudriavzevii; assay: Antifungal activity against Candida krusei CCC 117 after 48 hrs by broth microdilution technique; format: functional; conditions: CCC 117, 48 h
[12] = test system: Aspergillus niger; assay: Antifungal activity against Aspergillus niger ATCC 9029 after 48 hrs by broth microdilution technique; format: functional; conditions: ATCC 9029, 48 h; outline: as §1
[13] = test system: Aspergillus fumigatus; assay: Antifungal activity against Aspergillus fumigatus ATCC 26934 after 48 hrs by broth microdilution technique; format: functional; conditions: ATCC 26934, 48 h; outline: as §1
[14] = test system: Candida albicans; assay: Antifungal activity against Candida albicans ATCC 10231 at 7.8 ug/ml after 24 hrs; format: functional; conditions: ATCC 10231, 24 h; outline: as §2
[15] = test system: Cryptococcus neoformans; assay: Antifungal activity against Cryptococcus neoformans ATCC 32264 at 31.2 ug/ml after 48 hrs; format: functional; conditions: ATCC 32264, 48 h; outline: as §3
[16] = test system: Cryptococcus neoformans; assay: Antifungal activity against Cryptococcus neoformans ATCC 32264 at 15.6 ug/ml after 48 hrs; format: functional; conditions: ATCC 32264, 48 h; outline: as §3
[17] = test system: Cryptococcus neoformans; assay: Antifungal activity against Cryptococcus neoformans IM 983036 after 48 hrs by broth microdilution technique; format: functional; conditions: IM 983036, 48 h; outline: as §3
[18] = test system: Aspergillus flavus; assay: Antifungal activity against Aspergillus flavus ATCC 9170 after 48 hrs by broth microdilution technique; format: functional; conditions: ATCC 9170, 48 h; outline: as §1
[19] = test system: Cryptococcus neoformans; assay: Antifungal activity against Cryptococcus neoformans ATCC 32264 after 48 hrs by broth microdilution technique; format: functional; conditions: ATCC 32264, 48 h; outline: as §4
[20] = test system: Nannizzia gypsea; assay: Antifungal activity against Microsporum gypseum CCC 115 after 48 hrs by broth microdilution technique; format: functional; conditions: CCC 115, 48 h; outline: as §1
[21] = test system: Candida albicans; assay: Antifungal activity against Candida albicans CCC 130 after 24 hrs by broth microdilution technique; conditions: CCC 130, 24 h
[22] = test system: Candida albicans; assay: Antifungal activity against Candida albicans CCC 126 after 48 hrs by broth microdilution technique; format: functional; conditions: CCC 126, 48 h
[23] = test system: Candida albicans; assay: Antifungal activity against Candida albicans CCC 125 after 48 hrs by broth microdilution technique; format: functional; conditions: CCC 125, 48 h
[24] = test system: Candida albicans; assay: Antifungal activity against Candida albicans ATCC 10231 after 48 hrs by broth microdilution technique; format: functional; conditions: ATCC 10231, 48 h; outline: as §4
[25] = test system: Candida albicans; assay: Antifungal activity against Candida albicans CCC 129 after 48 hrs by broth microdilution technique; format: functional; conditions: CCC 129, 48 h
[26] = test system: Cryptococcus neoformans; assay: Antifungal activity against Cryptococcus neoformans IM 972724 after 48 hrs by broth microdilution technique; format: functional; conditions: IM 972724, 48 h; outline: as §3
[27] = test system: Candida parapsilosis; assay: Antifungal activity against Candida parapsilosis CCC 124 after 48 hrs by broth microdilution technique; format: functional; conditions: Lodderomyces parapsilosis, CCC 124, 48 h
[28] = test system: Candida albicans; assay: Antifungal activity against Candida albicans ATCC 10231 at 31.2 ug/ml after 24 hrs; format: functional; conditions: ATCC 10231, 24 h; outline: as §2
[29] = test system: Cryptococcus neoformans; assay: Antifungal activity against Cryptococcus neoformans IM 00319 after 48 hrs by broth microdilution technique; format: functional; conditions: IM 00319, 48 h; outline: as §3
[30] = test system: Cryptococcus neoformans; assay: Antifungal activity against Cryptococcus neoformans IM 972751 after 48 hrs by broth microdilution technique; format: functional; conditions: IM 972751, 48 h; outline: as §3
[31] = test system: Cryptococcus neoformans; assay: Antifungal activity against Cryptococcus neoformans IM 042074 after 48 hrs by broth microdilution technique; format: functional; conditions: IM 042074, 48 h; outline: as §3

`c1ccc2nc(-c3ccncc3)ccc2c1` was tested. Which MIC50 [1] did it give?
The MIC50 was 7.8 µg/mL (≈ 37.8 µM).

What about the MIC80 [1] of the same compound?
Its MIC80 is 15.6 µg/mL (≈ 75.6 µM).

And the MIC50 [2]?
Its MIC50 is 15.6 µg/mL (≈ 75.6 µM).

What about the MIC80 [2] of the same compound?
The MIC80 was 31.2 µg/mL (≈ 151 µM).

What about the MFC [3] of the same compound?
Its MFC is 62 µg/mL (≈ 301 µM).

What about the MIC [3] of the same compound?
Its MIC is 62 µg/mL (≈ 301 µM).

And the MIC50 [4]?
The MIC50 was 7.8 µg/mL (≈ 37.8 µM).

And the MIC80 [4]?
The MIC80 was 15.6 µg/mL (≈ 75.6 µM).

What about the inhibition at 15.6 µg/mL [5] of the same compound?
Its inhibition at 15.6 µg/mL is 80%.

And the MIC50 [6]?
The MIC50 was 15.6 µg/mL (≈ 75.6 µM).

What about the MIC80 [6] of the same compound?
The MIC80 was 15.6 µg/mL (≈ 75.6 µM).

And the MFC [7]?
Its MFC is 62 µg/mL (≈ 301 µM).

What about the MIC [7] of the same compound?
Its MIC is 62 µg/mL (≈ 301 µM).

What about the MIC80 [8] of the same compound?
The MIC80 was 31.2 µg/mL (≈ 151 µM).

And the MIC50 [9]?
The MIC50 was 15.6 µg/mL (≈ 75.6 µM).

What about the MIC80 [9] of the same compound?
The MIC80 was 31.2 µg/mL (≈ 151 µM).

What about the MFC [10] of the same compound?
Its MFC is 250 µg/mL (≈ 1210 µM).

What about the MIC [10] of the same compound?
The MIC was 62 µg/mL (≈ 301 µM).

And the MIC50 [11]?
The MIC50 was 31.2 µg/mL (≈ 151 µM).

And the MIC80 [11]?
Its MIC80 is 62.5 µg/mL (≈ 303 µM).

And the MFC [12]?
The MFC was 125 µg/mL (≈ 606 µM).

And the MIC [12]?
Its MIC is 62 µg/mL (≈ 301 µM).

What about the MFC [13] of the same compound?
The MFC was 125 µg/mL (≈ 606 µM).

What about the MIC [13] of the same compound?
Its MIC is 62 µg/mL (≈ 301 µM).

What about the inhibition at 7.8 µg/mL [14] of the same compound?
Its inhibition at 7.8 µg/mL is 50%.

And the inhibition at 31.2 µg/mL [15]?
The inhibition at 31.2 µg/mL was 80%.

What about the inhibition at 15.6 µg/mL [16] of the same compound?
The inhibition at 15.6 µg/mL was 80%.

And the MIC50 [17]?
The MIC50 was 7.8 µg/mL (≈ 37.8 µM).

What about the MIC80 [17] of the same compound?
Its MIC80 is 31.2 µg/mL (≈ 151 µM).

And the MFC [18]?
Its MFC is 125 µg/mL (≈ 606 µM).

What about the MIC [18] of the same compound?
Its MIC is 62 µg/mL (≈ 301 µM).

And the MFC [19]?
The MFC was 125 µg/mL (≈ 606 µM).

What about the MIC [19] of the same compound?
Its MIC is 62 µg/mL (≈ 301 µM).

And the MIC50 [19]?
Its MIC50 is 15.6 µg/mL (≈ 75.6 µM).

What about the MIC80 [19] of the same compound?
Its MIC80 is 15.6 µg/mL (≈ 75.6 µM).

And the MFC [20]?
The MFC was 62 µg/mL (≈ 301 µM).

What about the MIC [20] of the same compound?
Its MIC is 62 µg/mL (≈ 301 µM).

What about the MIC50 [21] of the same compound?
The MIC50 was 15.6 µg/mL (≈ 75.6 µM).

And the MIC50 [22]?
Its MIC50 is 15.6 µg/mL (≈ 75.6 µM).

What about the MIC80 [22] of the same compound?
The MIC80 was 31.2 µg/mL (≈ 151 µM).

What about the MIC50 [23] of the same compound?
The MIC50 was 15.6 µg/mL (≈ 75.6 µM).

What about the MIC80 [23] of the same compound?
The MIC80 was 15.6 µg/mL (≈ 75.6 µM).

What about the MFC [24] of the same compound?
Its MFC is 250 µg/mL (≈ 1210 µM).

What about the MIC [24] of the same compound?
Its MIC is 62 µg/mL (≈ 301 µM).

What about the MIC50 [24] of the same compound?
Its MIC50 is 7.8 µg/mL (≈ 37.8 µM).

What about the MIC80 [24] of the same compound?
The MIC80 was 15.6 µg/mL (≈ 75.6 µM).

What about the MIC50 [25] of the same compound?
Its MIC50 is 7.8 µg/mL (≈ 37.8 µM).

What about the MIC80 [25] of the same compound?
Its MIC80 is 15.6 µg/mL (≈ 75.6 µM).

And the MIC50 [26]?
Its MIC50 is 31.2 µg/mL (≈ 151 µM).

And the MIC80 [26]?
The MIC80 was 31.2 µg/mL (≈ 151 µM).

And the MIC50 [27]?
The MIC50 was 15.6 µg/mL (≈ 75.6 µM).

And the MIC80 [27]?
The MIC80 was 31.2 µg/mL (≈ 151 µM).

And the inhibition at 31.2 µg/mL [28]?
The inhibition at 31.2 µg/mL was 80%.

What about the MIC50 [29] of the same compound?
Its MIC50 is 31.2 µg/mL (≈ 151 µM).

What about the MIC80 [29] of the same compound?
Its MIC80 is 31.2 µg/mL (≈ 151 µM).

And the MIC50 [30]?
The MIC50 was 7.8 µg/mL (≈ 37.8 µM).

And the MIC80 [30]?
Its MIC80 is 31.2 µg/mL (≈ 151 µM).

And the MIC50 [31]?
The MIC50 was 15.6 µg/mL (≈ 75.6 µM).

What about the MIC80 [31] of the same compound?
The MIC80 was 31.2 µg/mL (≈ 151 µM).
